# Test results as given in article PMC6694902 (Journal of Taibah University Medical Sciences, 2017).
# Several values for one entry are separate records, joined by “and”; a condition that tells them apart may be missing. Identical values can stand only once.
# Key:
# [1] = tested on: Klebsiella pneumoniae (MTCC 109); test: Agar well diffusion, zone of inhibition; type: cell-based; settings: mean ± S.D., n = 6
# Procedure, shortened: (§1)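 Agar well diffusion on nutrient agar. K. pneumoniae MTCC 109 came from IMTECH; S. aureus (res) was an Utkal University isolate. Plates were seeded with 1.5 × 10^6 CFU/mL suspensions (McFarland 0.5). Test compounds were dissolved in DMF (1 mg/mL stock) and placed in wells, with amoxicillin and ampicillin as references. Plates were kept at 37 °C for 18–24 h, then zones were read.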
# Escherichia coli (res) [2] = test: Agar well diffusion, zone of inhibition; type: cell-based; settings: mean ± S.D., n = 6; resistant to norfloxacin, ofloxacin, ampicillin, cefixime, nitrofurantoin
# Procedure, shortened: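 Clinical isolate from a faecal sample (Bhubaneswar hospital). Nutrient agar plates were seeded with a 1.5 × 10^6 CFU/mL suspension matched to McFarland 0.5. Test compound was loaded into the agar wells from a DMF stock (1 mg/mL). Plates were incubated at 37 °C for 18–24 h and the inhibition zone was read. Amoxicillin and ampicillin were the reference antibiotics.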
# Cryptococcus neoformans [3] = test: Minimum inhibitory concentration; type: cell-based; settings: for MIC: Cryptococcus neoformans, read-out: Minimum inhibitory concentration (MIC), C. neoformans; for Minimum inhibitory concentration (MIC), C. neoformans: 31.25–500 µg/mL tested, 37 °C, 18–24 h
# Procedure, shortened: (§2)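 MIC was determined in agar wells on Sabouraud dextrose agar seeded with the fungal strain (McFarland 0.5, 1.5 × 10^6 CFU/mL). DMF stocks at 1 mg/mL were diluted two-fold to five levels (31.25–500 µg/mL) and loaded into wells, with fluconazole as reference. After 18–24 h at 37 °C, the lowest inhibitory concentration was taken as the MIC.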
# [4] = tested on: Candida albicans (MTCC 3017); test: Minimum inhibitory concentration; type: cell-based; settings: for MIC: Candida albicans, MTCC3017, read-out: Minimum inhibitory concentration (MIC), C. albicans; for Minimum inhibitory concentration (MIC), C. albicans: 31.25–500 µg/mL tested, 37 °C, 18–24 h
# Procedure, shortened: as §2
# Escherichia coli (res) [5] = test: Minimum inhibitory concentration; type: cell-based; settings: for Minimum inhibitory concentration (MIC), E. coli (res): 31.25–500 µg/mL tested, 37 °C, 18–24 h
# Procedure, shortened: (§3)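 MIC was determined in nutrient agar wells seeded with bacteria (McFarland 0.5, 1.5 × 10^6 CFU/mL). E. coli (res) and S. aureus (res) were clinical isolates; K. pneumoniae was MTCC 109. DMF stocks at 1 mg/mL were diluted two-fold to five levels (31.25–500 µg/mL) in wells, with amoxicillin and ampicillin as references. Plates were incubated at 37 °C for 18–24 h.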
# [6] = tested on: Candida albicans (MTCC 3017); test: Agar well diffusion, zone of inhibition; type: cell-based; settings: mean ± S.D., n = 6
# Procedure, shortened: (§4)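 Agar well diffusion on Sabouraud dextrose agar. C. albicans MTCC 3017 came from IMTECH; C. neoformans was an Utkal University strain. Plates were seeded with 1.5 × 10^6 CFU/mL suspensions (McFarland 0.5). Test compounds were dissolved in DMF (1 mg/mL stock) and loaded into wells, with fluconazole as reference. Incubation was 37 °C for 18–24 h, and zones were measured.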
# Cryptococcus neoformans [7] = test: Agar well diffusion, zone of inhibition; type: cell-based; settings: mean ± S.D., n = 6
# Procedure, shortened: as §4
# [8] = DPPH radical scavenging assay; type: biochemical; settings: mean ± S.D., n = 3; for IC50 (DPPH radical scavenging): graphically determined
# Procedure, shortened: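 DPPH scavenging, a modified method, was read as absorbance at 517 nm for test compounds at several concentrations. BHT served as standard, and DPPH in methanol served as control. Percent inhibition was calculated from control and sample absorbances, and IC50 was obtained graphically. Data were analysed by one-way ANOVA with Dunnett's post hoc test.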
# [9] = tested on: Staphylococcus aureus (res); test: Agar well diffusion, zone of inhibition; type: cell-based; settings: mean ± S.D., n = 6; resistant to norfloxacin, ofloxacin, ampicillin, cefotaxime
# Procedure, shortened: as §1
# [10] = tested on: Klebsiella pneumoniae (MTCC 109); test: Minimum inhibitory concentration; type: cell-based; settings: 31.25–500 µg/mL tested, 37 °C, 18–24 h
# Procedure, shortened: as §3
# [11] = tested on: Staphylococcus aureus (res); test: Minimum inhibitory concentration; type: cell-based; settings: for Minimum inhibitory concentration (MIC), S. aureus (res): 31.25–500 µg/mL tested, 37 °C, 18–24 h
# Procedure, shortened: as §3
Compound,"zone of inhibition, K. pneumoniae [1]","zone of inhibition, E. coli (res) (Escherichia coli (res) [2])",MIC (Cryptococcus neoformans [3]) [µg/mL],MIC [4] [µg/mL],"MIC (Escherichia coli (res) [5]; Escherichia coli, read-out: Minimum inhibitory concentration (MIC), E. coli (res), 31.25–500 µg/mL tested, 37 °C, 18–24 h) [µg/mL]","zone of inhibition, C. albicans [6] [mm]","zone of inhibition, C. neoformans (Cryptococcus neoformans [7]) [mm]",% Inhibition (DPPH) ([8]; Conc. 10 μg/mL) [%],% Inhibition (DPPH) ([8]; Conc. 30 μg/mL) [%],% Inhibition (DPPH) ([8]; Conc. 50 μg/mL) [%],% Inhibition (DPPH) ([8]; Conc. 70 μg/mL) [%],IC50 (DPPH radical scavenging) [8] [µg/mL],"zone of inhibition, S. aureus (res) [9]","Minimum inhibitory concentration (MIC), K. pneumoniae [10] [µg/mL]","Minimum inhibitory concentration (MIC), C. neoformans (Cryptococcus neoformans [3]) [µg/mL]","Minimum inhibitory concentration (MIC), C. albicans [4] [µg/mL]","Minimum inhibitory concentration (MIC), S. aureus (res) [11] [µg/mL]","Minimum inhibitory concentration (MIC), E. coli (res) (Escherichia coli (res) [5]) [µg/mL]","MIC ([11]; Staphylococcus aureus, read-out: Minimum inhibitory concentration (MIC), S. aureus (res), 31.25–500 µg/mL tested, 37 °C, 18–24 h) [µg/mL]"
"Cc1cc(N=Nc2ccc(O)c(C=Nc3nc(-c4ccc(Cl)cc4)cs3)c2)ccc1Br [5b(Lig), 4-[(4-bromo-3-methylphenyl)diazenyl]-2-[(4-(4-chlorophenyl)thiazol-2-ylimino)methyl]phenol]",13.5 ± 2.43 mm,15.33 ± 2.07 mm,250,250,31.2,12 ± 1.27,12.33 ± 1.75,19.26 ± 0.04,38.53 ± 0.09,48.33 ± 0.07,79.89 ± 0.06,52 ± 1.13,11.5 ± 1.87 mm,–,–,–,–,–,–
"Cc1cc(N=Nc2ccc([O][Ni][O]c3ccc(N=Nc4ccc(Br)c(C)c4)cc3C=Nc3nc(-c4ccccc4)cs3)c(C=Nc3nc(-c4ccccc4)cs3)c2)ccc1Br [Compound 6c, Bis[{4-((4-bromo-3-methylphenyl)diazenyl)-2-((4-phenylthiazol-2-ylimino)methyl)phenoxy}] nickel]",14.67 ± 3.14 mm,–,–,–,–,11.33 ± 1.51,15.83 ± 1.84,25.43 ± 0.08,39.65 ± 0.09,61.41 ± 0.04,83.11 ± 0.04,40 ± 0.59,14.83 ± 1.84 mm,62.5,31.25,250,62.5,–,–
"Cc1cc(C(C)(C)C)c(O)c(C(C)(C)C)c1 [BHT, butylated hydroxy toluene, reference compound]",–,–,–,–,–,–,–,32.32 ± 0.01,49.54 ± 0.01,59.99 ± 0.10,87.74 ± 0.06,31 ± 0.70,–,–,–,–,–,–,–
"Cc1cc(N=Nc2ccc([O][Cu][O]c3ccc(N=Nc4ccc(Br)c(C)c4)cc3C=Nc3nc(-c4ccccc4)cs3)c(C=Nc3nc(-c4ccccc4)cs3)c2)ccc1Br [Compound 6b, Bis[{4-((4-bromo-3-methylphenyl)diazenyl)-2-((4-phenylthiazol-2-ylimino)methyl)phenoxy}] copper,]",16 ± 2.37^∗ mm,15.83 ± 1.84^∗ mm,–,–,–,13.33 ± 2.34,12.67 ± 1.51,28.43 ± 0.07,41.83 ± 0.02,51.41 ± 0.05,79.97 ± 0.06,48 ± 0.89,18.33 ± 1.75^∗ mm,31.25,250,125,31.25,31.25,–
Bis[{4-((4-bromo-3-methylphenyl)diazenyl)-2-((4-phenylthiazol-2-limino)methyl)phenoxy}] cobalt [Compound 6a],16.17 ± 1.94 mm and 16.17 ± 1.94^∗ mm,16.67 ± 2.34 mm and 16.67 ± 2.34^∗ mm,–,–,–,12.83 ± 2.23,13.67 ± 2.94,29.72 ± 0.07,43.32 ± 0.11,63.44 ± 0.07,83.02 ± 0.06,36 ± 0.56,20.83 ± 1.84 mm and 20.83 ± 1.84^∗ mm,31.25,125,31.25,31.25,31.25,–
"Cc1cc(N=Nc2ccc([O][Cu][O]c3ccc(N=Nc4ccc(Br)c(C)c4)cc3C=Nc3nc(-c4ccc(Cl)cc4)cs3)c(C=Nc3nc(-c4ccc(Cl)cc4)cs3)c2)ccc1Br [Compound 6e, Bis[4-{(4-bromo-3-methylphenyl)diazenyl}-2-{(4-(4-chlorophenyl)thiazol-2-ylimino)methyl}phenoxy] copper,]",15.83 ± 2.23 mm,14.83 ± 2.56 mm,–,–,–,11.17 ± 6.21,10.5 ± 1.52,31.24 ± 0.06,41.31 ± 0.02,51.77 ± 0.08,79.89 ± 0.04,46 ± 0.98,14.5 ± 1.52 mm,31.25,250,250,62.5,62.5,–
"Cc1cc(N=Nc2ccc([O][Ni][O]c3ccc(N=Nc4ccc(Br)c(C)c4)cc3C=Nc3nc(-c4ccc(Cl)cc4)cs3)c(C=Nc3nc(-c4ccc(Cl)cc4)cs3)c2)ccc1Br [Compound 6f, bis[4-{(4-bromo-3-methylphenyl)diazenyl}-2-{(4-(4-chlorophenyl)thiazol-2-ylimino)methyl}phenoxy] nickel]",16.67 ± 1.37^∗ mm,–,–,–,–,12.5 ± 1.52,10.33 ± 1.75,39.73 ± 0.02,53.38 ± 0.03,63.38 ± 0.01,79.53 ± 0.02,–,15.17 ± 1.94 mm,31.25,250,125,31.25,–,–
"Cc1cc(N=Nc2ccc(O)c(C=Nc3nc(-c4ccccc4)cs3)c2)ccc1Br [5a(Lig), 4-[(4-bromo-3-methylphenyl)diazenyl)-2-[(4-phenylthiazol-2-ylimino)methyl]phenol]",12.67 ± 2.25 mm,13.67 ± 2.34 mm,250,250,–,12.17 ± 2.23,13.33 ± 1.37,27.99 ± 0.04,39.34 ± 0.02,49.09 ± 0.07,63.9 ± 0.05,56 ± 0.78,15.83 ± 2.79^∗ mm,–,–,–,–,–,31.2
